What was measured:
[1] = target: Munc13-1 W22K mutant C1 domain (Rattus norvegicus, UniProt Q62768, W588K); test: In vitro [^3H]PDBu binding assay, GST-tagged C1 domain; details: 100 μg/mL lipid, 0.1 mM Ca2+
[2] = target: Munc13-1 W22K mutant C1 domain; test: as above; design: species or system rat
[3] = target: full-length Munc13-1 protein incorporating the W22K mutation (W588 K) (Rattus norvegicus, UniProt Q62768, W588K); details: in vitro binding conditions as for full-length WT
In short: (§1)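 Rat full-length Munc13-1 (WT or W588 mutant) was expressed as an N-terminal Halo fusion in transfected HEK-293 cells and harvested after one day. It was purified on Halo-link resin, released with TEV protease and stored in 30% glycerol at –80 °C. [3H]PDBu saturation binding used 100 μg/mL lipid (100% PS) and 0.1 mM Ca2+. Kd came from saturation/Scatchard analysis; triplicate points, 3–6 experiments, mean ± SEM.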

[4] = target: full-length Munc13-1 wild-type protein (Rattus norvegicus, UniProt Q62768); type: binding; details: 100 μg/mL lipid (100% PS), 0.1 mM Ca2+
In short: as §1

[5] = target: Munc13-1 WT C1 domain (Rattus norvegicus, UniProt Q62768); test: In vitro [^3H]PDBu binding assay, GST-tagged C1 domain; details: for Kd: 100 μg/mL lipid
[6] = target: Munc13-1 W22A mutant C1 domain (Rattus norvegicus, UniProt Q62768, W588A); test: as above; details: 100 μg/mL lipid, 0.1 mM Ca2+
[7] = target: Munc13-1 W22A mutant C1 domain; test: as above; design: species or system rat
[8] = target: full-length Munc13-1 mutated at W588D (Rattus norvegicus, UniProt Q62768, W588D); type: binding; details: preparation from cells expressing the mutant
[9] = test system: W22G of PKCθ C1B; details: 100% PS; cited from earlier work
[10] = test system: W22G of PKCδ C1B; details: 100% PS; cited from earlier work
[11] = test system: PKCδ C1B W22R; details: PS concentration 10%; cited from earlier work
[12] = target: full-length GFP-Munc13-1 W588K (Rattus norvegicus, UniProt Q62768, W588K); test: PMA-induced membrane translocation, confocal microscopy of Neuro-2a cells; type: cell-based; details: 1000 nM PMA, 0-8 min, vs wild-type
[13] = target: GFP-tagged full-length Munc13-1 (Rattus norvegicus, UniProt Q62768); test: Translocation after PMA treatment, confocal microscopy of LNCaP cells; type: cell-based
In short: (§2)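 LNCaP cells (passage 2–15; RPMI-1640, 10% FBS, 2 mM L-glutamine) were grown to 75% confluency and transfected with Lipofectamine plus Plus reagent 24 h after plating. They expressed GFP-tagged rat Munc13-1 C1 domain or GFP-tagged full-length protein. After a further 24 h, cells were moved to phenol-red-free DMEM with 1% FBS. PMA (100 or 1000 nM) was added and localization was followed by live confocal imaging (GFP ex 488 nm); 3 independent experiments.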

[14] = target: full-length GFP-Munc13-1 W588F (Rattus norvegicus, UniProt Q62768, W588F); test: PMA-induced membrane translocation, confocal microscopy of Neuro-2a cells; type: cell-based; details: 1000 nM PMA, 0-8 min, vs wild-type
[15] = target: GFP tagged Munc13-1 C1 domain (Rattus norvegicus, UniProt Q62768); test: Translocation after PMA treatment, confocal microscopy of LNCaP cells; type: cell-based
In short: as §2

[16] = target: full-length GFP-Munc13-1 W588A (Rattus norvegicus, UniProt Q62768, W588A); test: PMA-induced membrane translocation, confocal microscopy of Neuro-2a cells; type: cell-based; details: 1000 nM PMA, 0-8 min, vs wild-type
In short: (§3)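 EGFP-tagged full-length rat Munc13-1 mutants were made by site-directed mutagenesis. Neuro-2a cells (passage 2–15; RPMI-1640, 10% FBS, 2 mM L-glutamine; 37 °C) were transfected with Lipofectamine 3000. After 24 h, cells went into phenol-red-free DMEM with 1% FBS. PMA (1000 nM) was added at time 0, with confocal imaging every 20 s (ex 488 nm, em 500–530 nm). Membrane/cytoplasm intensity ratio used three ~5 μm2 regions at 0, 2, 4 and 8 min; 3 cells × 3 experiments, mean ± SEM.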

[17] = target: full-length GFP-Munc13-1 W588Y (Rattus norvegicus, UniProt Q62768, W588Y); test: as above; type: cell-based; details: 1000 nM PMA, 0-8 min, vs wild-type
In short: as §3

[18] = target: full-length GFP-Munc13-1 W599D (Rattus norvegicus, UniProt Q62768, W588D); test: as above; type: cell-based; details: 1000 nM PMA, 0-8 min, vs wild-type
In short: as §3

## CCCC(=O)O[C@@H]1[C@@H](C)[C@@]2(O)[C@@H](C=C(CO)C[C@]3(O)C(=O)C(C)=C[C@@H]23)[C@@H]2C(C)(C)[C@]12OC(=O)CCC [[^3H]PDBu, [20-^3H]Phorbol 12,13-dibutyrate]
[1]; Lipid 20:80 PS:PC
  Kd: 420 ± 120 nM
[1]; Lipid 100:0 PS:PC
  Kd: 160 ± 20 nM
[2]; Lipid 20:80 PS:PC
  Kd(mutant)/Kd(WT): 13
[2]; Lipid 100:0 PS:PC
  Kd(mutant)/Kd(WT): 1.6
[3]
  Kd: 3.3 ± 1.2 nM
[4]
  Kd: 3.7 ± 0.32 nM
[5]; 5 nM [^3H]PDBu, 100 μg/mL phospholipid, 0.1 mM Ca2+
  amount of [^3H]PDBu bound at 100% PS relative to that at 20% PS: less than 15%
[5]; 100% PS
  fold weaker binding affinity than that of the C1b domain of PKCδ: 100 fold
[5]; Lipid 20:80 PS:PC, 0.1 mM Ca2+
  Kd: 32.5 ± 2.6 nM
[5]; Lipid 100:0 PS:PC, 0.1 mM Ca2+
  Kd: 98 ± 36 nM
[6]; Lipid 20:80 PS:PC
  Kd: > 1000 nM
[6]; Lipid 100:0 PS:PC
  Kd: 460 ± 260 nM
[7]; Lipid 20:80 PS:PC
  Kd(mutant)/Kd(WT): >31
[7]; Lipid 100:0 PS:PC
  Kd(mutant)/Kd(WT): 4.7
[8]
  [^3H]PDBu binding: did not see any binding

## CCCCCCCCCCCCCC(=O)O[C@@H]1[C@@H](C)[C@@]2(O)[C@@H](C=C(CO)C[C@]3(O)C(=O)C(C)=C[C@@H]23)[C@@H]2C(C)(C)[C@]12OC(C)=O [phorbol ester]
[2]; Lipid 20:80 PS:PC
  Kd(mutant)/Kd(WT): 13
[2]; Lipid 100:0 PS:PC
  Kd(mutant)/Kd(WT): 1.6
[4]
  Kd: 3.7 nM
[9]
  fold reduction in phorbol ester affinity as compared to WT: 8 fold
[10]
  fold reduction in phorbol ester affinity as compared to WT: 31 fold
[5]; Lipid 100:0 PS:PC, 0.1 mM Ca2+
  Kd: 98 nM
[7]; Lipid 100:0 PS:PC
  Kd(mutant)/Kd(WT): ~ 5
[11]
  fold reduced phorbol ester affinity as compared to the WT: 9 fold

## CCCCCCCCCCCCCC(=O)O[C@@H]1[C@@H](C)[C@@]2(O)[C@@H](C=C(CO)C[C@]3(O)C(=O)C(C)=C[C@@H]23)[C@@H]2C(C)(C)[C@]12OC(C)=O [PMA, phorbol 12-myristate 13-acetate]
[12]
  translocation in response to PMA: did not significantly influence the translocation
[13]
  translocation of full-length Munc13-1: translocated to the plasma membrane
[14]
  translocation in response to PMA: did not significantly influence the translocation
[15]; 100 nM PMA
  translocation of GFP-C1 domain: Translocation was not observed
[15]; 1000 nM PMA
  translocation of GFP-C1 domain: translocated within 10 min from the nucleus to internal membranes but not to the plasma membrane
[16]
  translocation in response to PMA: significantly decreased translocation
[17]
  translocation in response to PMA: delayed
[18]
  translocation in response to PMA: totally abolished
